Consider three molecules from ChEMBL document CHEMBL3739318, “Orally Bioavailable Metal Chelators and Radical Scavengers: Multifunctional Antioxidants for the Coadjutant Treatment of Neurodegenerative Diseases” (J Med Chem, 2015).

Active and inactive are the calls of the source. No cut-off for these calls is given here.

In the first data set the test system is ARPE-19. The experiment in a line: Neuroprotective activity against Fenton reagent-induced ROS generation-stimulated cytotoxicity in human ARPE19 cells assessed as cell viability at 1 mM after 2 hrs by MTS assay. Type of data set: functional, cell-based.
Settings: not given
Put shortly:
(§1)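 Cells in 96-well format exposed 2 h to Fenton reagent (1 mM H2O2 + 1 mM Fe2+) with or without 1 mM compound in 0.16% DMSO. Viability by MTS assay, normalized to untreated cells without Fenton reagent (100%). Mean ± SEM, n = 4. ANOVA.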
Take `Cc1c(C)c2c(c(C)c1O)CCC(C)(C(=O)O)O2` (stereo not drawn) [TROLOX]: the result was Active.

Take `Oc1c(I)cc(Cl)c2cccnc12` [CLIOQUINOL]: the result was Active.

For another data set, the system named is ARPE-19. As to the kind of experiment: Neuroprotective activity against Fenton reagent-induced ROS generation in human ARPE19 cells assessed as increase in GSH level at 1 mM after 2 hrs by DTNB method.
Settings: not given
Type of data set: functional, cell-based. In a few lines:
(§2)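 Cells grown in 60 or 150 mm dishes and exposed 2 h to Fenton reagent (1 mM H2O2 + 1 mM Fe2+) with or without 1 mM compound in 0.16% DMSO. Intracellular glutathione then measured. Mean ± SEM, n = 6. ANOVA.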
`Cc1c(C)c2c(c(C)c1O)CCC(C)(C(=O)O)O2` (stereo not drawn) [TROLOX]: the result was Active.

Regarding `Oc1c(I)cc(Cl)c2cccnc12` [CLIOQUINOL], the outcome was Active.

For the next data set, the system named is ARPE-19. The experiment in a line: Neuroprotective activity against Fenton reagent-induced hydroxy radical-stimulated cytotoxicity in human ARPE19 cells assessed as cell survival at 1 to 1000 uM preincubated for 1 hr followed by Fenton reagent challenge for 2 hrs by fluorescence-based LIVE/DEAD viability/cytotoxicity assay. Type of data set: functional.
Settings: not given
In a few lines: (§3)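 After a PBS wash, cells preincubated 1 h at 37 °C in serum-free medium with 1–1000 μM compound. Fenton reagent (Fe2+/H2O2, 100 μM final) then added for 2 h. Stained 15 min at 37 °C with calcein AM 8 μM and EthD-1 16 μM. Fluorescence read at 494/517 and 528/617 nm. % live cells calculated from blank-corrected single-dye controls; dead-cell control 70% ethanol. Mean ± SEM, n = 6.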
In the case of `Cc1c(C)c2c(c(C)c1O)CCC(C)(C(=O)O)O2` (stereo not drawn) [TROLOX], the Activity entry was “Dose-dependent effect”.

As for `Oc1c(I)cc(Cl)c2cccnc12` [CLIOQUINOL], the Activity result is “Dose-dependent effect”.

Another data set relates to Brain. As to the kind of experiment: Drug uptake in brain of C57BL/6 mouse assessed per mg of protein at 80 mg/kg, po administered everyday for 14 days by HPLC-MS analysis. Type of data set: ADME, organism-based. To be noted: in vivo, 336 h. In a few lines:
(§4)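 C57BL/6 mice fed chow containing 0.05% compound (~80 mg/kg/day average) for 14 days. Perfused with PBS; brain, lens and neural retina homogenized in ice-cold 10 mM acetate pH 4 with internal standard. Extracted with TCA precipitation and chloroform. Analyzed by reverse-phase C18 HPLC.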
Regarding `COc1nc(N2C(=O)CN(S(=O)(=O)N(C)C)CC2=O)nc(OC)c1O`, the Drug uptake was 4 ng/mg.

Tested on in a further data set: not listed separately
The experiment in a line: Drug uptake in lens of C57BL/6 mouse assessed per mg of protein at 80 mg/kg, po administered everyday for 14 days by HPLC-MS analysis. Type of data set: ADME, organism-based, Lens of camera-type eye. Conditions: in vivo, 336 h. Put shortly: as §4
In the case of `COc1nc(N2C(=O)CN(S(=O)(=O)N(C)C)CC2=O)nc(OC)c1O`, the Drug uptake entry was “Active”.

Tested on in a further data set: not listed separately
As to the kind of experiment: Drug uptake in neural retina of C57BL/6 mouse assessed per mg of protein at 80 mg/kg, po administered everyday for 14 days by HPLC-MS analysis. Type of data set: ADME, organism-based. To be noted: in vivo, 336 h. Put shortly:
as §4
`COc1nc(N2C(=O)CN(S(=O)(=O)N(C)C)CC2=O)nc(OC)c1O`: the Drug uptake entry is recorded as “Active”.

Tested on in another data set: not listed separately
The experiment in a line: Cytotoxicity against human ARPE19 cells assessed as reduction in cell viability at 1 mM after 2 hrs by MTS assay. Type of data set: cell-based. Conditions: arpe-19, 2 h, 1000 µM. Put shortly:
(§5)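 ARPE-19 grown in DMEM + 4% FBS and SH-SY5Y in EMEM/F12 + 10% FBS, at 37 °C, 5% CO2. Plated at 1 × 10^4 cells/well. Exposed 2 h to 1 mM compound (0.16% DMSO) without oxidant. Viability by MTS. Mean ± SEM, n = 4, ANOVA versus blank control.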
Consider `Cc1c(C)c2c(c(C)c1O)CCC(C)(C(=O)O)O2` (stereo not drawn) [TROLOX], for which the Activity result is “Non-toxic”.

Regarding `Oc1c(I)cc(Cl)c2cccnc12` [CLIOQUINOL], the Activity amounted to 30%.

In another data set the test system is SH-SY5Y. The experiment in a line: Neuroprotective activity against Fenton reagent-induced hydroxy radical-stimulated cytotoxicity in human SH-SY5Y cells assessed as cell survival at 1 to 1000 uM preincubated for 1 hr followed by Fenton reagent challenge for 2 hrs by fluorescence-based LIVE/DEAD viability/cytotoxicity assay.
Settings: not given
Type of data set: functional. In a few lines: as §3
In the case of `Cc1c(C)c2c(c(C)c1O)CCC(C)(C(=O)O)O2` (stereo not drawn) [TROLOX], the Activity entry is “Dose-dependent effect”.

Turning to `Oc1c(I)cc(Cl)c2cccnc12` [CLIOQUINOL], the Activity result is “Dose-dependent effect”.

The subject of another data set is SH-SY5Y. As to the kind of experiment: Cytotoxicity against human SH-SY5Y cells assessed as reduction in cell viability at 1 mM after 2 hrs by MTS assay. Type of data set: cell-based. Conditions: 1000 µM. Put shortly: as §5
`Cc1c(C)c2c(c(C)c1O)CCC(C)(C(=O)O)O2` (stereo not drawn) [TROLOX]: the Activity result is recorded as “Non-toxic”.

On to `Oc1c(I)cc(Cl)c2cccnc12` [CLIOQUINOL], for which the Activity was determined as 20%.

The next data set concerns ARPE-19. As to the kind of experiment: Antioxidant activity in human ARPE19 cells assessed as reduction of xanthine oxidase-mediated superoxide generation preincubated for 1 hr followed by xanthine oxidase challenge for 1 hr by MitoSOX staining-based fluorescence analysis. Type of data set: functional, cell-based.
Settings: not given
Put shortly: (§6)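 Cells washed with PBS, then preincubated 1 h at 37 °C in serum-free medium with 1, 10, 100 or 1000 μM compound, or SOD 25 μg/mL as reference. Xanthine oxidase added (25 mU/mL; ~100 μM superoxide) for 1 h more. After a PBS wash, cells stained with MitoSOX Red (5 μM) for 2 h. Fluorescence read at Ex/Em 510/580 nm.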
Turning to `Cc1c(C)c2c(c(C)c1O)CCC(C)(C(=O)O)O2` (stereo not drawn) [TROLOX], the Activity entry is “Dose-dependent effect”.

Take `Oc1c(I)cc(Cl)c2cccnc12` [CLIOQUINOL]: the Activity result was “Dose-dependent effect”.

The next data set deals with SH-SY5Y. As to the kind of experiment: Antioxidant activity in human SH-SY5Y cells assessed as reduction of xanthine oxidase-mediated superoxide generation preincubated for 1 hr followed by xanthine oxidase challenge for 1 hr by MitoSOX staining-based fluorescence analysis. Type of data set: functional, cell-based.
Settings: not given
Put shortly:
as §6
For the molecule `Cc1c(C)c2c(c(C)c1O)CCC(C)(C(=O)O)O2` (stereo not drawn) [TROLOX], the Activity entry was “Dose-dependent effect”.

With `Oc1c(I)cc(Cl)c2cccnc12` [CLIOQUINOL], the Activity result is “Dose-dependent effect”.

The next data set has as its system SH-SY5Y. The experiment in a line: Neuroprotective activity against Fenton reagent-induced ROS generation-stimulated cytotoxicity in human SH-SY5Y cells assessed as cell viability at 1 mM after 2 hrs by MTS assay. Type of data set: functional, cell-based.
Settings: not given
Put shortly: as §1
In the case of `Cc1c(C)c2c(c(C)c1O)CCC(C)(C(=O)O)O2` (stereo not drawn) [TROLOX], the outcome was Active.

As to `Oc1c(I)cc(Cl)c2cccnc12` [CLIOQUINOL], the result was Active.

The subject of the next data set is SH-SY5Y. The experiment in a line: Neuroprotective activity against Fenton reagent-induced ROS generation in human SH-SY5Y cells assessed as increase in GSH level at 1 mM after 2 hrs by DTNB method. Type of data set: functional, cell-based.
Settings: not given
In a few lines:
as §2
Consider `Cc1c(C)c2c(c(C)c1O)CCC(C)(C(=O)O)O2` (stereo not drawn) [TROLOX], for which the result was Active.

As to `Oc1c(I)cc(Cl)c2cccnc12` [CLIOQUINOL], the outcome was Active.
